The list is not random: actives were taken first. Their share in the collection is about 6.7%.
Beta apoptosis: blocks beta cell apoptosis. INS-1E cytokine-induced death, ATP luminescence, 48 h; percent of positive-control rescue, neutral wells zero. protection from apoptosis, % (test concentration not listed). 300,000 tested, 0.8% active. AID 435005;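 active means Every replicate reaches about 75%, or at least half do and their mean reaches it too, limit read from the data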;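 further: 0% = cytokine-treated negative control wells and 100% = positive control rescue; higher means more ATP so stronger rescue from cytokine killing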
CHOP inh: blocks CHOP induction under ER stress; 220,000 tested, 3.8% active; CHO-K1 CHOP-promoter luciferase, tunicamycin-induced, 15-18 h; AID 2732; inhibition, % at 10 µM;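 active means compounds that reduced the stress-induced luciferase reporter signal by more than about 70% of percent inhibition, limit read from the data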;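 further: 0% = tunicamycin plus vehicle and 100% = wells without tunicamycin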
CSC inhib: cancer stem cell inhibition | cancer stem cell-like cells viability, luminescence | inhibition, % at 7.5 µM | 300,000 tested, 1.1% active; in the data active means inhibition above about 75%; tested in HMLE shEcad cells
GRIN3A LBD mod: modulates the human NR3A ligand-binding domain. Tm shift relative to glycine control, % at 25 µM. 340,000 tested, 2.5% active. NR3A LBD differential scanning fluorimetry, Tm shift; 0% = protein alone, 100% = glycine-bound protein;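 active means melting temperature shift of at least 10% of the positive control shift, at one fixed dose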
PREPL inh: inhibits the human prolyl oligopeptidase-like enzyme. Q4J6C6. recombinant PREPL, fluorescence polarization activity-based probe. inhibition, % at 5.96 µM. 320,000 tested, 0.68% active; in the data active means inhibition above about 43%;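 further: 0% = enzyme with DMSO and 100% = wells lacking enzyme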
Target sequence (Q4J6C6 whole entry, looked up): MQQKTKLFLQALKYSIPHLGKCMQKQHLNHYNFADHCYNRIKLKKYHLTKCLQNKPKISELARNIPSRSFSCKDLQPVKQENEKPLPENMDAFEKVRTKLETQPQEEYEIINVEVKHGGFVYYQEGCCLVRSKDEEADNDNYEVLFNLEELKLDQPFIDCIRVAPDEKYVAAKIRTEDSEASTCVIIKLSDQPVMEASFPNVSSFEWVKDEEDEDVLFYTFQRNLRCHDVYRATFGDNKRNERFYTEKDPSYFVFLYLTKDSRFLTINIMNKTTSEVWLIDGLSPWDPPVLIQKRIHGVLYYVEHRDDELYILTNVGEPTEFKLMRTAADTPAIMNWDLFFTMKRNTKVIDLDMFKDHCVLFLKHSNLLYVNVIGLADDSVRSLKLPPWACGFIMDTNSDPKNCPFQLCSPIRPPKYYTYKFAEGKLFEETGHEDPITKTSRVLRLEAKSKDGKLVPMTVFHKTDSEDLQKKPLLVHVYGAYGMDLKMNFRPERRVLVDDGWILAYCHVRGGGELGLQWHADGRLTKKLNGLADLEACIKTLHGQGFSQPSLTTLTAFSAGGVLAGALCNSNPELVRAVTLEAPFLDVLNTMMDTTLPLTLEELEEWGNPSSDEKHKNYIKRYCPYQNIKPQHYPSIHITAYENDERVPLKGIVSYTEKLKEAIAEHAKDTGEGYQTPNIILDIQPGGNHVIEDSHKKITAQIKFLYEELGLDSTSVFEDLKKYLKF
T cruzi inh: blocks replication of Trypanosoma cruzi; T. cruzi beta-gal in NIH3T3, luminescence, 90 h; inhibition, % (concentration not given with the values); 300,000 tested, 1.4% active; AID 1885;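 active means mean inhibition across valid replicates above about 55%, limit read from the data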;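 further: signal also drops with host cell toxicity which is not excluded here; 0% = plate median of DMSO wells and 100% = zero luminescence signal; higher percent means less beta-gal luminescence so fewer parasites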
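Read-out: Parasite load inhibition, % | Test system: Mouse NIH/3T3 fibroblasts infected with β-gal-expressing T. cruzi Tulahuen C4 | Amount: 5,000 cells/well | Medium: DMEM, 2% fetal bovine serum | Signal: GalScreen β-gal luminescence, detergent lysis, 60 min | Timing: 3 h attach, ≥90 h co-culture | Also added: Tulahuen C4 trypomastigotes, 5000/well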
* hit, by the source's call; ? = inconclusive; / = no result given.

SMILES | Beta apoptosis | CHOP inh | CSC inhib | GRIN3A LBD mod | PREPL inh | T cruzi inh
Cc1ccc(OCC(=O)NNC(=O)c2ccc(NC(=O)C3CC3)cc2)c(C)c1 | 4.5 | / | -0.4 | 28.4* | -4.3 | -1.6
Cc1ccc(C(=O)NNC(=O)c2ccc(-n3cncn3)c([N+](=O)[O-])c2)cc1 | 2.4 | / | -9.8 | 0.2 | 10.9 | -3.8
CCCN1CCN(CC(O)COC(c2ccc(OC)cc2)c2ccc(OC)cc2)CC1 (centres undefined) | -4.4 | / | 6.6 | -0.1 | 20.2 | -2.9
Cc1ccc2nc(SCC(=O)Nc3ccc(F)cc3F)nc(=O)n2c1 | / | / | -9.3 | -2.0 | 1.5 | -5.9
COC(=O)c1cccc(Oc2cccc(Cl)n2)c1 | -4.1 | 16.0 | -3.6 | -0.3 | 3.0 | 6.3
CCCc1nnc(NC(=O)c2nc(S(=O)(=O)Cc3cccc(C)c3)ncc2Cl)s1 | -22.9 | / | 108.0* | -0.1 | -4.2 | -0.4
CC(C)On1c(SCC(=O)N(C)C)nc2ccccc2c1=O | 5.9 | -1.1 | -2.2 | 2.0 | 5.1 | -5.9
O=C(Cn1sc2ccccc2c1=O)NC12CC3CC(CC(C3)C1)C2 | -7.0 | 90.5* | 27.9 | 2.5 | 9.1 | /
O=C(CCCCC(=O)Nc1ccc(F)cc1F)Nc1ccc(F)cc1F | 133.3* | / | 7.8 | -0.1 | 0.6 | -6.5
O=c1cnn(-c2ccccc2)c(-c2ccccc2)c1 | 4.1 | -17.6 | 8.8 | 1.7 | 1.5 | -5.1
COc1ccc(NC2CCCN(C(=O)CCCn3cncn3)C2)cc1OC (centres undefined) | -0.9 | / | -10.4 | -1.0 | 4.0 | -11.0
Cc1cc(Cl)ccc1OC(C)C(=O)Nc1cnn(CCCC(=O)O)c1 (centres undefined) | 3.2 | / | 8.9 | 0.3 | -6.2 | 3.8
Nc1c(-c2ccccc2)c(CSc2nc3ccccc3[nH]2)nn1-c1ccc(Cl)cc1 | 6.9 | 55.0 | 36.6 | -4.3 | 15.8 | 64.1*
C[C@@H]1CN([C@H](C)CO)C(=O)c2cc(NS(=O)(=O)c3ccc(F)cc3)ccc2O[C@@H]1CN(C)Cc1ccc(Cl)c(Cl)c1 | / | / | / | 13.2* | 33.8 | /
O=C(OCC(=O)c1c[nH]c2ccccc12)c1ccco1 | -2.1 | 12.2 | -8.1 | 3.0 | 6.8 | 3.4
COc1cc(/C=C/C(=O)OCC(=O)N(C)CC(=O)Nc2ccc(F)cc2)ccc1OC(F)F | -1.0 | / | -9.8 | 0.2 | 3.4 | /
CCOC(=O)N1CCN(C(=O)CSCC(=O)Nc2nc(-c3ccc(-c4ccccc4)cc3)cs2)CC1 | 89.5* | 85.2* | 33.5 | 4.0 | 6.3 | 21.2
COC(=O)c1sccc1N(C)S(C)(=O)=O | -4.4 | -6.8 | / | -1.1 | 2.9 | -3.0
CC(C)c1c(C(=O)N/N=C2\CCc3ccccc32)nnn1-c1nonc1N | 0.3 | / | 12.6 | 10.4* | -4.9 | -0.9
CCOc1ccc(NC(=O)CCCNC(=O)Cn2cnc3sc(C)c(C)c3c2=O)cc1 | / | / | -14.0 | 0.8 | 8.5 | -5.5
COc1cc(-c2nc3ccc(C)cn3c2Nc2ccc3c(c2)OCCO3)ccc1O | 4.6 | -18.1 | 0.0 | 22.6* | 22.0 | 10.2
Cc1cc(C)nc(S/C=C/C(=O)c2ccccc2F)n1 | -3.0 | 85.2* | 61.3 | 0.2 | 9.8 | 40.5
CC[C@]12c3[nH]c4ccc(OC)cc4c3CCN1C(=O)C(CC(=O)NC(C)(C)C)C[C@@H]2C(=O)N1CCN(C(=O)c2ccco2)CC1 (some centres undefined) | / | / | / | -0.7 | / | /
CC(O)c1cccc(NC(=O)Nc2cccc(NC(=O)Nc3cccc(C(C)O)c3)c2)c1 (centres undefined) | -5.2 | / | 1.0 | 27.3* | / | -15.8
C/C(=N\Nc1nc2ccccc2[nH]1)c1ccccn1 | 92.0* | / | / | / | 16.8 | 41.9
SMILES | Beta apoptosis | CHOP inh | CSC inhib | GRIN3A LBD mod | PREPL inh | T cruzi inh
COc1ccc(Cc2noc(CN3CCN(Cc4cccc(Cl)c4)CC3)n2)cc1OC | 2.9 | 26.2 | 2.2 | 1.0 | 6.3 | 59.9*
OCC1(Cc2cccc(C(F)(F)F)c2)CCN(Cc2cc3ccccc3o2)CC1 | 1.9 | 89.3* | 32.6 | -4.0 | -30.5 | 26.0
CC(C)C(C(=O)OCC(=O)c1ccccc1)N1C(=O)C2C3C=CC(C3)C2C1=O (centres undefined) | -1.5 | -9.9 | 1.7 | 1.2 | -0.5 | -4.9
O=C1CC(c2ccccc2)CC(=O)C1Sc1ccc(Cl)cc1 (centres undefined) | -8.2 | -1.6 | -3.5 | 14.8* | 9.5 | 9.6
Cc1ccc(S(=O)(=O)N[C@H](C(=O)OCC(=O)NC(=O)Nc2ccc3c(c2)OCCO3)C(C)C)cc1 | 0.9 | 56.9 | / | -4.7 | 4.3 | -22.2
OCCN1CCN(c2ncnc3sc(-c4ccccc4)cc23)CC1 | 8.5 | 4.5 | / | -2.0 | -115.2 | 62.1*
Cc1cccc(COc2ccc(/C=N/NC(=O)c3nnn(-c4nonc4N)c3CN3CCCCC3)cc2)c1 | 1.5 | / | 1.0 | 12.9* | -4.2 | -5.8
Cc1ccc(NC(=O)COc2cccc3c2OC(C)(C)C3)c(O)c1 | -3.3 | / | / | 0.5 | -6.5 | /
O=C(NC(=S)Nc1ccccc1)c1cccs1 | -5.7 | / | / | 0.1 | 2.6 | -14.1
Cc1[nH]c(=O)c(C(=O)/C=C/c2ccccc2F)c2c1CCCC2 | 6.9 | -20.9 | 38.3 | -1.6 | 15.8 | ?
CCCCn1c(-c2csc3c2CCC(C)C3)n[nH]c1=S (centres undefined) | -1.5 | 83.9* | -3.2 | -5.4 | 2.9 | 2.5
CC(NC(=O)c1ccco1)C(=O)Nc1nccs1 (centres undefined) | -4.9 | / | -2.7 | -0.8 | 11.6 | /
CCCCC#Cc1ccccc1CC(=O)Nc1ccccc1 | 0.1 | 24.4 | -1.0 | -1.9 | -12.8 | 3.7
CCN(c1ccccc1)S(=O)(=O)c1cc(C(=O)Nc2ccc(F)c(F)c2)ccc1F | -10.5 | 70.8* | 45.3 | 10.5* | -45.5 | 6.8
COc1ccc(C(CC(=O)O)NC(=O)COc2cc(C)ccc2C)cc1OC (centres undefined) | -3.2 | 4.7 | 15.0 | -0.4 | 11.3 | -6.3
CC(C)CCSc1nc(N2CCOCC2)c2c(c1C#N)CC(C)(C)OC2 | 15.5 | 48.6 | / | 4.3 | 16.7 | 67.5*
O=C(Cn1cc([N+](=O)[O-])cn1)NCCc1nc2ccccc2[nH]1 | -5.0 | 21.2 | -15.1 | -1.2 | 7.0 | -3.6
CCOC(=O)c1sc(NC(=O)c2cccnc2)c(C#N)c1C | 7.2 | -8.5 | 29.4 | 1.1 | -1.4 | -27.5
CCN(CC1COc2ccccc2O1)S(=O)(=O)c1ccc(C)cc1 (centres undefined) | -7.6 | 63.6 | 0.8 | 0.2 | -30.7 | -7.2
c1csc(-c2csc(-c3cccs3)n2)c1 | -3.3 | 77.0* | 4.0 | 1.1 | -5.0 | -9.1
CCOc1cc(/C=C2/C(=O)ON=C2C)cc(Br)c1O | / | / | / | 20.7* | -3.0 | -11.7
O=C(O)c1ccc(-c2ccc(/C=C3\NC(=O)N(Cc4ccc(Cl)cc4)C3=O)o2)cc1 | / | 12.6 | / | -2.1 | / | /

Compound activity deposited in PubChem by several laboratories.
